Data published in paper PMC6331719 (The EMBO Journal, 2018).
Square brackets hold non-standard residues; d marks the D form. Ends that are not written are not given here. Peptide text beside a SMILES is read from it. * marks the point of attachment. DON = [N-]=[N+]=CC(=O)CC[C@H](N)C(=O)O; Cbz = O=C(OCc1ccccc1)*

Legend:
TG2 and CFTR = assay: Co-immunoprecipitation of TG2 and CFTR, Caco-2 cells; type: cell-based, human; details: Caco-2, pre-treatment
TG2 = TG2 activity and TG2-catalysed crosslinking in Caco-2 cells; type: cell-based, human; details: Caco-2, Z-DON or TG2 siRNA
[1] = system: CFTR (Caco-2 and T84 cells); assay: Iodide efflux by SPQ in intestinal epithelial cells; type: cell-based, human; details: forskolin stimulation, 20 μg/ml 3 h, n = 3
CFTR (Caco‐2 cells) = assay: Ussing chamber, CFTR-dependent Cl- secretion in Caco-2 cells; type: cell-based, human; details: for Effect on forskolin-inducible chloride current: Caco-2 or T84, 3 h, peptides 20 μg/ml, PT gliadin 500 μg/ml
Outline: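 Caco-2 or T84 monolayers grown on 0.4-μm Transwells to 800–1,200 Ω cm2, then mounted in Ussing chambers. Ringer both sides, 37°C, gassed with 95% O2/5% CO2. Cells pretreated 3 h with peptides (20 μg/ml) or PT gliadin (500 μg/ml), or given bath peptides (100 μM, 3–5 min) after 100 μM amiloride. VX-770 10 μM for 5 min. Forskolin 20 μM; peak CFTRinh172-sensitive Isc.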

CFTR = assay: Co-immunoprecipitation of CFTR with biotinylated peptide, Caco-2 cells; type: binding, human; details: Caco-2, biotinylated peptide, 1 h
[2] = system: recombinant human NBD1 (rhNBD1); assay: Surface plasmon resonance, rhNBD1; type: binding; details: CM5 chip, 20°C, HEPES pH 7.4, 2 mM ATP, 5 mM MgCl2; at least three independent experiments
Outline: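 NBD1 was recombinant human residues 389–678, immobilised by amine coupling to 2000 RU; a blank flow cell served as reference. Running buffer also contained 150 mM NaCl, 0.05% Tween-20 and 1 mM DTT, at a flow of 20 μl/min. Each run used three start-up buffer injections, a zero control, then a concentration series of peptide analyte.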

NBD1 = NBD1 (Homo sapiens, UniProt P13569, F429S/F494N/Q637R); assay: NBD1 ATPase activity; type: biochemical
NBD1, sequence (P13569 389-678 F429S/F494N/Q637R): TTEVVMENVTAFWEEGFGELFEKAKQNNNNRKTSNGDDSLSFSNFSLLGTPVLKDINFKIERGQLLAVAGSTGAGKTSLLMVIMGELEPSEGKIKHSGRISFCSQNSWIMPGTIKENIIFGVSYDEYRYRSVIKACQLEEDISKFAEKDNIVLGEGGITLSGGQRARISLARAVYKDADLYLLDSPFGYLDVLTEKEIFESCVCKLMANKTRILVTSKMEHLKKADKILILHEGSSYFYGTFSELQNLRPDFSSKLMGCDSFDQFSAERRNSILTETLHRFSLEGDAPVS

Caco‐2 and T84 cells = assay: Cell viability of Caco-2 / T84 cells; type: cell-based, human; details: 3 h
enterocytes / T cells = details: ref Maiuri et al, 2003; Meresse et al, 2009; Barone et al, 2014; cited from earlier work
TG2 and NBD1 = assay: Blue native PAGE, peptide with TG2 and rhNBD1; type: binding, human; details: Ca2+-activated TG2, biotinylated peptide
Outline: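 Recombinant proteins and the indicated peptides were pre-incubated together at 4°C for 30 min in buffer. Samples were then run under native conditions to preserve peptide/protein complexes.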

celiac PBMC = assay: Caco-2 / celiac PBMC bidimensional co-culture, cytokine release; type: cell-based, human; details: lower compartment, celiac vs control PBMC
[3] = biological target: wild‐type human NBD1[389–673], without any solubilizing mutations (human, UniProt P13569-1 389-673); assay: native gel or EMSA
wild‐type human NBD1[389–673], without any solubilizing mutations, sequence (P13569 389-673, change not shown): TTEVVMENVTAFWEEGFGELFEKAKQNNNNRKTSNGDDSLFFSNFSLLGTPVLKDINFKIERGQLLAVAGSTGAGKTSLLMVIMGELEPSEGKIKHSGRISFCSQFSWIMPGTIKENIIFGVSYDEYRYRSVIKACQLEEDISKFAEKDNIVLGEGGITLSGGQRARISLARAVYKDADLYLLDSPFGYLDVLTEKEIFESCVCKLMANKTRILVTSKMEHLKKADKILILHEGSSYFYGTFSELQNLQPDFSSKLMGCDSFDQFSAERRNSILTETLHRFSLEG

## CC(=O)OCOC(=O)CN(CC(=O)OCOC(C)=O)c1ccccc1OCCOc1ccccc1N(CC(=O)OCOC(C)=O)CC(=O)OCOC(C)=O [BAPTA‐AM]
TG2 and CFTR
  Prevention of P31–43-induced TG2–CFTR interaction: prevented

## COC(=O)[C@H](CC(C)C)NC(=O)[C@@H]1CCCN1C(=O)[C@@H](NC(=O)[C@H](CCC(=O)C=[N+]=[N-])NC(=O)OCc1ccccc1)C(C)C [Z‐DON] (Cbz-[DON]VPL-OMe)
TG2
  Inhibition of P31–43-induced glutamine-lysine bonds in CFTR immunoprecipitates: undetectable
TG2 and CFTR
  Prevention of P31–43-induced TG2–CFTR interaction: prevented

## GAVAAVGVVAGA [PGAV]
[1]
  Effect on rate of iodide efflux: not by P57–68 or PGAV
CFTR (Caco‐2 cells)
  Effect on forskolin-inducible chloride current: but not P57–68, P33‐mer or PGAV

## LGQAAPFPPAAPY [4QA]
CFTR
  Co-immunoprecipitation with CFTR: marginal interaction with CFTR protein
[2]
  SPR binding to rhNBD1: strongly reduced as compared to unmutated P31–43
CFTR (Caco‐2 cells); Caco-2, 1 h
  Inhibition of CFTR function by modified peptide: largely unable to inhibit CFTR function

## LGQQQPFPPQQPY-NH2 [P31–43, LGQQQPFPPQQPY]
NBD1
  IC50: 55.1 µM
Caco‐2 and T84 cells
  Effect on cell viability: did not affect cell viability

## LQLQPFPQPQLPY PQPQLPYPQPQLPYPQPQPF [P33‐mer]
CFTR (Caco‐2 cells)
  Effect on forskolin-inducible chloride current: but not P57–68, P33‐mer or PGAV

## QLQPFPQPQLPY [P57–68]
Enterocytes / T cells
  Enterocyte stress / T cell activation: activating T cells in the absence of any toxic effect on epithelial cells
TG2 and NBD1
  Binding to TG2 and complex formation with NBD1: but not P57–68
[2]
  SPR binding to rhNBD1: failed to induce any signal
Celiac PBMC
  IFN-γ production: but not the P57–68 or P31–43 alone
[1]
  Effect on rate of iodide efflux: not by P57–68 or PGAV
CFTR (Caco‐2 cells)
  Effect on forskolin-inducible chloride current: but not P57–68, P33‐mer or PGAV

B1: biotinylated P31–43 (peptide)
peptide: LGQQQPFPPQQPY
modifications: also: biotin tag, position not given here
[3]
  binding result: binds
